# Screening data (PubChem BioAssay)
# This is a sample that favours compounds with a hit; in the whole collection about 3.8% have one here.
# KCNQ1 block: blocks the human KCNQ1 potassium channel | CHO-K1 KCNQ1, FluxOR thallium flux fluorescence; active compounds read high | AID 2642 | P51787 | 310,000 tested, 1.3% active | B-score at 10 µM;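 active means compounds whose thallium flux B-score, printed positive for inhibition, exceeds three library SD while starting fluorescence stays within three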;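 further: channel opened by potassium depolarization with thallium stimulus after 20 min compound exposure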
# KCNK9 inh: inhibitors of human KCNK9 two-pore domain potassium channel | Q9NPC2 | HEK293 KCNK9, FluxOR thallium flux fluorescence; active compounds read low | B-score at 10 µM | 310,000 tested, 1.2% active | AID 488922;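 active means ratio B-score over 3 SD below the library mean, with starting fluorescence within 5 SD of its mean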;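 further: negative B-score means less thallium flux so channel inhibition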
# Kir21 inh: Kir2.1 (mouse) channel inhibition. 310,000 tested, 0.85% active. AID 1672. B-score at 10 µM. HEK293-Kir2.1, FluxOR thallium flux fluorescence; active compounds read low;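 active means fluorescence ratio B-score at or below minus 3 SD of library scores, with starting-brightness B-score within 2 SD, cut at about -4.2 in these data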;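 further: channel flux triggered by added potassium and thallium sulfate stimulus; B-score of peak minus minimum fluorescence over baseline after thallium stimulus; more negative B-score means stronger Kir2.1 block with less thallium influx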
# KCNK3 block: human KCNK3 channel inhibition, primary screen; O14649; CHO-KCNK3 thallium flux, FluxOR fluorescence; active compounds read low; B-score at 10 µM; 340,000 tested, 0.84% active;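 active means B-score under library mean minus 4 SD, starting fluorescence ratio at most library mean plus 5 SD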;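 further: more negative B-score means stronger inhibition of thallium flux through KCNK3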
# hERG protect: hERG (human) protection from proarrhythmic block. 310,000 tested, 0.51% active. activation (rescue from dofetilide block), less the hit threshold, % at 10 µM. CHO-hERG, FluxOR thallium flux, dofetilide IC70 present. Q12809;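 active means activation above the mean of controls blocked by dofetilide plus 5 SD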;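 further: thallium influx through hERG after potassium depolarization seen as dye fluorescence rise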
# KCNQ1 act: human KCNQ1 channel potentiation or activation | CHO-K1 KCNQ1, thallium flux FluxOR fluorescence; active compounds read high | B-score at 10 µM | 310,000 tested, 0.35% active | AID 2648;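 active means fluorescence ratio B-score, a plate-corrected score, at least three library SD, with initial intensity B-score within 5 SD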
#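 Material: CHO-K1 cells stably expressing KCNQ1. Medium: assay buffer for compound exposure, DMSO matched across wells. Reagent: K+/Tl+ depolarizing stimulus. Compound dosing: single-concentration screen. Times: 37 °C overnight plating, 90-min dark dye load, 20-min compound pretreatment. Technique: FluxOR Tl+ flux fluorescence.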
# KCNK3 confirm: human KCNK3 channel inhibition, confirmation assay | CHO-KCNK3 thallium flux, FluxOR fluorescence; 0% buffer, 100% carvedilol maximal block | shares compounds with KCNK3 block | 2,400 tested, 99% active | ratio percent of control, % at 10 µM;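 active means ratio percent of control, averaged over triplicates, above buffer control mean plus 5 SD, cut at about 64% in these data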;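 further: ratio is the fluorescence rise from min to max over baseline after thallium stimulus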
# KCNK3 uninduced: activity in cells without induced KCNK3 expression | shares compounds with KCNK3 block | non-induced KCNK3 parental cells, FluxOR thallium flux; active compounds read low | thallium flux ratio (lower = more inhibition) at 10 µM | 2,400 tested, 40% active | AID 651747;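 active means thallium flux ratio, averaged over three wells, more than 5 SD below the buffer control mean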;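 further: host cells are CHO cells without KCNK3 induction; ratio is peak minus trough fluorescence over baseline then normalized to buffer controls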
# An asterisk follows results filed as active; i = inactive; · = not tested or not shown.
SMILES,KCNQ1 block,KCNK9 inh,Kir21 inh,KCNK3 block,hERG protect,KCNQ1 act,KCNK3 confirm,KCNK3 uninduced
Cc1noc(C)c1COc1ccccc1C(=O)NNC(=O)c1ccccc1F,·,·,·,i,·,·,·,·
COc1ccccc1/C=C/C1C(C(=O)OCC(C)C)=C(C)N=C2SCCC(=O)N21 (centres undefined),i,i,0.39,-9.33*,-3.0,i,92.3*,0.16*
Cc1cc(C)cc(NC(=O)CSc2nnnn2-c2cccnc2)c1,i,i,0.45,i,-1.6,i,·,·
Cc1sc2ncnc(N3CCN(S(=O)(=O)c4ccc(Br)cc4)CC3)c2c1C,i,i,0.08,-12.2*,-16.1,i,115.7*,0.149*
COc1cc(C(=O)NCC(=O)N/N=C/c2ccc(-c3ccc([N+](=O)[O-])cc3)o2)cc(OC)c1OC,i,i,-0.88,-10.1*,-14.4,i,95.0*,i
COc1ccc(OC)c(/C=C/C(=O)N2CCCc3ccccc32)c1,i,i,0.01,-11.2*,-10.5,i,113.3*,i
O=C(Nc1ccc(Br)cc1)N1CCCCC1,i,i,0.66,i,0.7,i,·,·
O=C(Nc1nc2cc3c(cc2s1)OCO3)c1ccco1,i,i,0.13,i,-7.4,i,·,·
Cc1ccc(Nc2c(-c3ccccc3O)nc3cnccn23)cc1,i,i,1.79,-9.18*,-11.8,i,115.3*,0.126*
Brc1ccc(-c2noc(COc3ccc4ccccc4c3)n2)o1,i,i,-3.4,-9.08*,-11.7,i,102.0*,i
O=C(Nc1cccc(S(=O)(=O)N2CCCCC2)c1)c1ccc(S(=O)(=O)C(F)F)cc1,i,i,0.01,i,-5.0,i,·,·
COc1ccc(C2Nc3ccccc3C(=O)N2c2ccc(C)cc2)cc1Cn1nnc2ccccc21 (centres undefined),i,i,-1.06,-8.8*,-12.4,i,111.0*,0.156*
Cc1ccc(-c2ccc(C(=O)NCCCNC(=O)c3cnccn3)o2)cc1Cl,i,i,-0.77,i,-7.4,i,·,·
Cc1c(Cl)cccc1NC(=S)NCC1COc2ccccc2O1 (centres undefined),i,i,-2.89,-8.87*,-9.2,i,125.0*,0.141*
O=C(OCCNc1nc(-c2ccccc2)nc2ccccc12)c1ccncc1,i,-7.29*,-0.82,i,-7.8,i,123.7*,0.159*
CCOc1cc(/C=N/NS(=O)(=O)c2ccccc2)ccc1OS(=O)(=O)c1ccc(C)cc1,i,i,-3.23,-9.36*,-12.9,i,101.7*,i
CN(C)c1ccc(C=c2c3ccccc3n3c2c2c([n+]3C)CCCC2)cc1,·,·,·,-12.6*,·,·,171.3*,0.0713*
CCNC(=S)N/N=C/c1ccc(F)cc1,i,i,1.55,·,-12.1,i,·,·
COc1cccc(OCCn2cc(C(C)=O)c3ccccc32)c1,i,i,-2.51,-9.24*,-13.4,i,123.7*,i
CS(=O)(=O)Nc1ccc(C(=O)NCCSc2ccc(Cl)cc2)cc1,i,i,0.65,i,-2.8,i,·,·
CC(Sc1nnc(-c2cccnc2)o1)C(=O)NC1CCCCC1 (centres undefined),·,·,·,i,·,·,·,·
N#Cc1c(NC(=O)C2CC=CCC2C(=O)O)sc2c1CCCCCC2 (centres undefined),i,i,0.21,i,-5.5,i,·,·
COc1ccc2nc(N3C(=O)CNC3=S)sc2c1,i,i,0.76,i,-6.4,i,·,·
CN1CC(c2ccccc2)C2(SC(=S)N(Cc3ccco3)C2=O)C12C(=O)Nc1ccccc12 (centres undefined),i,i,-1.62,i,-2.8,i,·,·
